Assay results taken from ChEMBL document CHEMBL1147232, “An anxiolytic-like effect of Ginkgo biloba extract and its constituent, ginkgolide-A, in mice” (J Nat Prod, 2003).

How the values were obtained:
Mus musculus [1] = assay: Anxiolytic-like activity in ddY mouse assessed as number of shuttle per hour at 10 mg/kg, po by discrete shuttle avoidance test; type: functional
Summary of the method: (§1)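 Male ddY mice (7 weeks, 33-36 g), pretrained and reused, showing stable baselines (150-250 shuttles/h, fewer than 10 shocks per session). Single oral dose immediately before a 60-min discrete shuttle avoidance session of 120 trials. Shuttles were full crossings of the chamber. Drug tests ran 3-4 days apart. Vehicle controls; n=10 per group; mean ± SEM; one- or two-way ANOVA with Student-Newman-Keuls.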

Mus musculus [2] = assay: Anxiolytic-like activity in ddY mouse assessed as number of shocks per hour at 10 mg/kg, po by discrete shuttle avoidance test; type: functional; summary of the method: as §1
Mus musculus [3] = assay: Anxiolytic-like activity in ddY mouse assessed as ambulatory activity at 1 mg/kg, po for 7 days measured 24 hrs after final drug administration assessed per 5 mins by tilting type ambulometer test; type: functional
Summary of the method: (§2)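 Male ddY mice (7 weeks, 33-36 g) dosed orally once daily (0.1 mL/10 g) for the stated number of days. Plus-maze 24 h after final dose, then ambulatory activity counted for 5 min on a tilting ambulometer immediately after. Animals used once; N per group as tabulated; mean ± SEM; ANOVA with Student-Newman-Keuls.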

Mus musculus [4] = assay: Anxiolytic-like activity in ddY mouse assessed as time spent in open-sided arms at 1 mg/kg, po for 7 days measured 24 hrs after final drug administration by elevated plus-maze test; type: functional
Summary of the method: (§3)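 Elevated plus-maze with two walled arms (6 × 30 × 10 cm); time (s) in the open-sided arms recorded 24 h after the last of daily oral doses given for the stated number of days. Male ddY mice, 7 weeks, drug-naive, used once. Mean ± SEM; ANOVA with Student-Newman-Keuls.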

Mus musculus [5] = assay: Anxiolytic-like activity in ddY mouse assessed as ambulatory activity at 0.3 mg/kg, po for 7 days measured 24 hrs after final drug administration assessed per 5 mins by tilting type ambulometer test; type: functional
Mus musculus [6] = assay: Anxiolytic-like activity in ddY mouse assessed as time spent in open-sided arms at 0.3 mg/kg, po for 7 days measured 24 hrs after final drug administration by elevated plus-maze test; type: functional
Mus musculus [7] = assay: Anxiolytic-like activity in ddY mouse assessed as time spent in open-sided arms at 2 mg/kg, po for 1 day measured after 1 hr by elevated plus-maze test; type: functional
Summary of the method: (§4)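 Elevated plus-maze with two walled arms (6 × 30 × 10 cm) and an 8 × 8 cm central platform; read-out is time (s) in the open-sided arms. 10 mice per group, each used once; mean ± SEM; one-way ANOVA with Student-Newman-Keuls.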

Mus musculus [8] = assay: Anxiolytic-like activity in ddY mouse assessed as ambulatory activity at 2 mg/kg, po for 1 day measured after 1 hr assessed per 5 mins by tilting type ambulometer test; type: functional
Summary of the method: (§5)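 Ambulatory activity counted for 5 min on a tilting ambulometer immediately after the maze. 10 mice per group; mean ± SEM; one-way ANOVA with Student-Newman-Keuls.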

Mus musculus [9] = assay: Anxiolytic-like activity in ddY mouse assessed as pentobarbital-induced sleep time at 1 mg/kg, po administered 30 mins before pentobarbital challenge; type: functional
Summary of the method: (§6)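 Oral dose to male ddY mice 30 min before pentobarbital-Na 50 mg/kg ip. Sleep time is the interval between loss and recovery of righting reflex (s). Separate drug-naive mice, used once; 10 per group; mean ± SEM; one-way ANOVA with Student-Newman-Keuls.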

Mus musculus [10] = assay: Anxiolytic-like activity in ddY mouse assessed as number of shocks per hour at 5 mg/kg, po administered 30 mins before test by discrete shuttle avoidance test; type: functional
Summary of the method: (§7)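 Well-trained male ddY mice with stable baselines (150-250 shuttles/h, under 10 shocks) had 60-min discrete shuttle avoidance sessions of 120 trials, dosed orally 30 min before. Shuttles and shocks per hour counted. Drug tests at 3-4 day intervals, mice reused; 10 mice per group; mean ± SEM; one-way ANOVA with Student-Newman-Keuls.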

Mus musculus [11] = assay: Anxiolytic-like activity in ddY mouse assessed as ambulatory activity at 1 mg/kg, po for 3 days measured 24 hrs after final drug administration assessed per 5 mins by tilting type ambulometer test; type: functional; summary of the method: as §2
Mus musculus [12] = assay: Anxiolytic-like activity in ddY mouse assessed as pentobarbital-induced sleep time at 20 mg/kg, po administered 30 mins before pentobarbital challenge; type: functional; summary of the method: as §6
Mus musculus [13] = assay: Toxicity in ddY mouse assessed as induction of muscle relaxation at 1 mg/kg, po after 1 to 3 hrs; type: organism-based; parameters: dose 1 mg/kg, route oral; settings: in vivo
Mus musculus [14] = assay: Toxicity in ddY mouse assessed as induction of excitation at 20 mg/kg, po after 1 to 3 hrs; type: organism-based; parameters: dose 20 mg/kg, route oral; settings: in vivo
Mus musculus [15] = assay: Anxiolytic-like activity in ddY mouse assessed as time spent in open-sided arms at 1 mg/kg, po for 3 days measured 24 hrs after final drug administration by elevated plus-maze test; type: functional; summary of the method: as §3
Mus musculus [16] = assay: Toxicity in ddY mouse at 1 to 2 mg/kg, po; type: organism-based; parameters: dose 1-2 mg/kg, route oral; settings: in vivo
Mus musculus [17] = assay: Anxiolytic-like activity in ddY mouse assessed as ambulatory activity at 1 mg/kg, po for 4 days measured 24 hrs after final drug administration assessed per 5 mins by tilting type ambulometer test; type: functional
Mus musculus [18] = assay: Anxiolytic-like activity in ddY mouse assessed as number of shuttle per hour at 1 mg/kg, po administered 30 mins before test by discrete shuttle avoidance test; type: functional; summary of the method: as §7
Mus musculus [19] = assay: Anxiolytic-like activity in ddY mouse assessed as time spent in open-sided arms at 1 mg/kg, po for 2 days measured 24 hrs after final drug administration by elevated plus-maze test; type: functional; summary of the method: as §3
Mus musculus [20] = assay: Toxicity in ddY mouse assessed as induction of ataxia at 1 mg/kg, po after 1 to 3 hrs; type: organism-based; parameters: dose 1 mg/kg, route oral; settings: in vivo
Mus musculus [21] = assay: Anxiolytic-like activity in ddY mouse assessed as ambulatory activity at 1 mg/kg, po for 1 day measured after 1 hr assessed per 5 mins by tilting type ambulometer test; type: functional; summary of the method: as §5
[22] = Half life in rat; type: ADME, organism-based; settings: in vivo
Mus musculus [23] = assay: Toxicity in ddY mouse assessed as induction of sedation at 20 mg/kg, po after 1 to 3 hrs; type: organism-based; parameters: dose 20 mg/kg, route oral; settings: in vivo
Mus musculus [24] = assay: Anxiolytic-like activity in ddY mouse assessed as pentobarbital-induced sleep time at 2 mg/kg, po administered 30 mins before pentobarbital challenge; type: functional; summary of the method: as §6
Mus musculus [25] = assay: Anxiolytic-like activity in ddY mouse assessed as ambulatory activity at 2 mg/kg, po for 7 days measured 24 hrs after final drug administration assessed per 5 mins by tilting type ambulometer test; type: functional; summary of the method: as §2
Mus musculus [26] = assay: Anxiolytic-like activity in ddY mouse assessed as time spent in open-sided arms at 2 mg/kg, po for 7 days measured 24 hrs after final drug administration by elevated plus-maze test; type: functional; summary of the method: as §3
Mus musculus [27] = assay: Anxiolytic-like activity in ddY mouse assessed as number of shocks per hour at 1 mg/kg, po administered 30 mins before test by discrete shuttle avoidance test; type: functional; summary of the method: as §7
Mus musculus [28] = assay: Anxiolytic-like activity in ddY mouse assessed as ambulatory activity at 1 mg/kg, po for 2 days measured 24 hrs after final drug administration assessed per 5 mins by tilting type ambulometer test; type: functional; summary of the method: as §2
Mus musculus [29] = assay: Anxiolytic-like activity in ddY mouse assessed as number of shuttle per hour at 5 mg/kg, po administered 30 mins before test by discrete shuttle avoidance test; type: functional; summary of the method: as §7
Mus musculus [30] = assay: Anxiolytic-like activity in ddY mouse assessed as time spent in open-sided arms at 1 mg/kg, po for 5 days measured 24 hrs after final drug administration by elevated plus-maze test; type: functional; summary of the method: as §3
Mus musculus [31] = assay: Anxiolytic-like activity in ddY mouse assessed as pentobarbital-induced sleep time at 0.5 mg/kg, po administered 30 mins before pentobarbital challenge; type: functional; summary of the method: as §6
Mus musculus [32] = assay: Anxiolytic-like activity in ddY mouse assessed as pentobarbital-induced sleep time at 10 mg/kg, po administered 30 mins before pentobarbital challenge; type: functional; summary of the method: as §6
Mus musculus [33] = assay: Anxiolytic-like activity in ddY mouse assessed as time spent in open-sided arms at 1 mg/kg, po for 4 days measured 24 hrs after final drug administration by elevated plus-maze test; type: functional
Mus musculus [34] = assay: Toxicity in ddY mouse assessed as body weight gain after repeated administration; type: organism-based; settings: in vivo
Mus musculus [35] = assay: Anxiolytic-like activity in ddY mouse assessed as time spent in open-sided arms at 1 mg/kg, po for 1 day measured after 1 hr by elevated plus-maze test; type: functional; summary of the method: as §4
Mus musculus [36] = assay: Anxiolytic-like activity in ddY mouse assessed as ambulatory activity at 1 mg/kg, po for 5 days measured 24 hrs after final drug administration assessed per 5 mins by tilting type ambulometer test; type: functional; summary of the method: as §2
Mus musculus [37] = assay: Anxiolytic-like activity in ddY mouse assessed as pentobarbital-induced sleep time at 5 mg/kg, po administered 30 mins before pentobarbital challenge; type: functional; summary of the method: as §6

SMILES: Cn1c(=O)c2c(ncn2C)n(C)c1=O [CAFFEINE]
- Activity (Mus musculus [1]): 428.9
- Activity (Mus musculus [2]): 3.4

SMILES: CN1C(=O)CN=C(c2ccccc2)c2cc(Cl)ccc21 [DIAZEPAM]
- Activity (Mus musculus [3]): 43.1
- Activity (Mus musculus [4]): 24.7 s

SMILES: CCOC(=O)c1ncn2c1CN(C)C(=O)c1cc(F)ccc1-2 [FLUMAZENIL]
- Activity (Mus musculus [5]): 31.5
- Activity (Mus musculus [6]): 5.5 s

SMILES: C[C@@H]1C(=O)O[C@H]2C[C@@]34[C@H]5C[C@@H](C(C)(C)C)[C@]36[C@@H](OC(=O)[C@@H]6O)O[C@@]4(C(=O)O5)[C@]21O [GINKGOLIDE A]
- Activity (Mus musculus [7]): 5.9 s
- Activity (Mus musculus [8]): 35.4
- Activity (Mus musculus [9]): 2830 s
- Activity (Mus musculus [10]): 1.1
- Activity (Mus musculus [11]): 35.5
- Activity (Mus musculus [12]): 3490 s
- Activity (Mus musculus [13]): Non-toxic
- Activity (Mus musculus [14]): Non-toxic
- Activity (Mus musculus [15]): 12.7 s
- Activity (Mus musculus [16]): Non-toxic
- Activity (Mus musculus [17]): 40.1
- Activity (Mus musculus [18]): 182.8
- Activity (Mus musculus [19]): 10.5 s
- Activity (Mus musculus [20]): Non-toxic
- Activity (Mus musculus [21]): 39.1
- half-life [22]: 1.5 h
- Activity (Mus musculus [3]): 35.3
- Activity (Mus musculus [23]): Non-toxic
- Activity (Mus musculus [24]): 3510 s
- Activity (Mus musculus [25]): 29.5
- Activity (Mus musculus [26]): 17.4 s
- Activity (Mus musculus [27]): 1.6
- Activity (Mus musculus [28]): 31.6
- Activity (Mus musculus [29]): 162.9
- Activity (Mus musculus [30]): 17.8 s
- Activity (Mus musculus [31]): 3270 s
- Activity (Mus musculus [32]): 3690 s
- Activity (Mus musculus [33]): 17.8 s
- Activity (Mus musculus [34]): Non-toxic
- Activity (Mus musculus [35]): 7.6 s
- Activity (Mus musculus [36]): 40.1
- Activity (Mus musculus [4]): 18.6 s
- Activity (Mus musculus [37]): 3694 s
